Data taken from ChEMBL document CHEMBL1153726, “Synthesis and anticancer activity of sclerophytin-inspired hydroisobenzofurans” (Bioorg Med Chem Lett, 2009).

Legend:
Assay type in all cases: functional
[1] = test system: NCI-H23; experiment: Growth inhibition of human NCI-H23 cells at 1 nM after 96 hrs by MTT assay; design: scale not given: the % may be the effect or the level left
[2] = test system: SR; experiment: Growth inhibition of human SR cells at 1 uM after 96 hrs by MTT assay; design: scale not given: the % may be the effect or the level left
[3] = test system: SK-MEL-28; experiment: Growth inhibition of human SK-MEL-28 cells at 1 nM after 96 hrs by MTT assay; design: scale not given: the % may be the effect or the level left
[4] = test system: ACHN; experiment: Growth inhibition of human ACHN cells at 1 uM after 96 hrs by MTT assay; design: scale not given: the % may be the effect or the level left
[5] = test system: SF-539; experiment: Growth inhibition of human SF539 cells at 10 uM after 96 hrs by MTT assay; design: scale not given: the % may be the effect or the level left
[6] = test system: NCI-H322M; experiment: Growth inhibition of human NCI-H322M cells at 1 nM after 96 hrs by MTT assay; design: scale not given: the % may be the effect or the level left
[7] = test system: SR; experiment: Growth inhibition of human SR cells at 100 nM after 96 hrs by MTT assay; design: scale not given: the % may be the effect or the level left
[8] = test system: SK-OV-3; experiment: Growth inhibition of human SKOV3 cells after 96 hrs by MTT assay; conditions: SK-OV-3, 96 h
In short: (§1)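 Tested in the NCI 60-cell-line panel in five-dose format; GI50 and LC50 values reported for each cell line.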

[9] = test system: ACHN; experiment: Growth inhibition of human ACHN cells at 10 nM after 96 hrs by MTT assay; design: scale not given: the % may be the effect or the level left
[10] = test system: HL-60(TB); experiment: Growth inhibition of human HL-60(TB) cells after 96 hrs by MTT assay; conditions: HL-60, 96 h
[11] = test system: SF-295; experiment: Growth inhibition of human SF295 cells at 10 uM after 96 hrs by MTT assay; design: scale not given: the % may be the effect or the level left
[12] = test system: TK-10; experiment: Growth inhibition of human TK10 cells at 10 nM after 96 hrs by MTT assay; design: scale not given: the % may be the effect or the level left
[13] = test system: UACC-62; experiment: Growth inhibition of human UACC62 cells after 96 hrs by MTT assay; conditions: UACC-62, 96 h; in short: as §1
[14] = test system: Malme-3M; experiment: Growth inhibition of human MALME-3M cells at 10 nM after 96 hrs by MTT assay; design: scale not given: the % may be the effect or the level left
[15] = test system: A498; experiment: Growth inhibition of human A498 cells after 96 hrs by MTT assay; conditions: A498, 96 h
[16] = test system: RXF 393; experiment: Growth inhibition of human RXF393 cells at 1 nM after 96 hrs by MTT assay; design: scale not given: the % may be the effect or the level left
[17] = Growth inhibition of human RPMI8266 cells at 10 uM after 96 hrs by MTT assay; design: scale not given: the % may be the effect or the level left
[18] = test system: SW-620; experiment: Growth inhibition of human SW620 cells at 10 uM after 96 hrs by MTT assay; design: scale not given: the % may be the effect or the level left
[19] = test system: RXF 393; experiment: Growth inhibition of human RXF393 cells at 10 nM after 96 hrs by MTT assay; design: scale not given: the % may be the effect or the level left
[20] = test system: PC-3; experiment: Growth inhibition of human PC3 cells at 10 uM after 96 hrs by MTT assay; design: scale not given: the % may be the effect or the level left
[21] = test system: COLO 205; experiment: Growth inhibition of human COLO205 cells at 10 nM after 96 hrs by MTT assay; design: scale not given: the % may be the effect or the level left
[22] = test system: KM12; experiment: Growth inhibition of human KM12 cells at 100 nM after 96 hrs by MTT assay; design: scale not given: the % may be the effect or the level left
[23] = test system: EKVX; experiment: Growth inhibition of human EKVX cells at 10 uM after 96 hrs by MTT assay; design: scale not given: the % may be the effect or the level left
[24] = test system: MDA-MB-468; experiment: Growth inhibition of human MDA-MB-468 cells at 10 nM after 96 hrs by MTT assay; design: scale not given: the % may be the effect or the level left
[25] = test system: SK-MEL-5; experiment: Growth inhibition of human SK-MEL-5 cells at 1 uM after 96 hrs by MTT assay; design: scale not given: the % may be the effect or the level left
[26] = test system: NCI/ADR-RES; experiment: Growth inhibition of human NCI/ADR-RES cells at 10 uM after 96 hrs by MTT assay; design: scale not given: the % may be the effect or the level left
[27] = test system: HCT-15; experiment: Growth inhibition of human HCT15 cells at 1 nM after 96 hrs by MTT assay; design: scale not given: the % may be the effect or the level left
[28] = test system: HCT-116; experiment: Growth inhibition of human HCT116 cells at 10 uM after 96 hrs by MTT assay; design: scale not given: the % may be the effect or the level left
[29] = test system: SF-295; experiment: Growth inhibition of human SF295 cells at 100 nM after 96 hrs by MTT assay; design: scale not given: the % may be the effect or the level left
[30] = test system: PC-3; experiment: Growth inhibition of human PC3 cells at 10 nM after 96 hrs by MTT assay; design: scale not given: the % may be the effect or the level left
[31] = test system: MCF7; experiment: Growth inhibition of human MCF7 cells after 96 hrs by MTT assay; conditions: MCF7, 96 h
In short: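 Run in the NCI 60 human tumour cell line panel as a five-dose assay. GI50 and LC50 were reported for each cell line.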

[32] = test system: NCI-H23; experiment: Growth inhibition of human NCI-H23 cells at 10 uM after 96 hrs by MTT assay; design: scale not given: the % may be the effect or the level left
[33] = test system: K562; experiment: Growth inhibition of human K562 cells at 1 nM after 96 hrs by MTT assay; design: scale not given: the % may be the effect or the level left
[34] = test system: UACC-257; experiment: Growth inhibition of human UACC257 cells at 100 nM after 96 hrs by MTT assay; design: scale not given: the % may be the effect or the level left
[35] = test system: UACC-257; experiment: Growth inhibition of human UACC257 cells at 1 nM after 96 hrs by MTT assay; design: scale not given: the % may be the effect or the level left
[36] = test system: SF-539; experiment: Growth inhibition of human SF539 cells at 1 nM after 96 hrs by MTT assay; design: scale not given: the % may be the effect or the level left
[37] = test system: SK-MEL-28; experiment: Growth inhibition of human SK-MEL-28 cells at 10 uM after 96 hrs by MTT assay; design: scale not given: the % may be the effect or the level left
[38] = test system: CAKI-1; experiment: Growth inhibition of human Caki1 cells at 100 nM after 96 hrs by MTT assay; design: scale not given: the % may be the effect or the level left
[39] = test system: SK-MEL-5; experiment: Growth inhibition of human SK-MEL-5 cells at 1 nM after 96 hrs by MTT assay; design: scale not given: the % may be the effect or the level left
[40] = test system: NCI-H522; experiment: Growth inhibition of human NCI-H522 cells at 1 uM after 96 hrs by MTT assay; design: scale not given: the % may be the effect or the level left
[41] = test system: NCI/ADR-RES; experiment: Growth inhibition of human NCI/ADR-RES cells at 100 nM after 96 hrs by MTT assay; design: scale not given: the % may be the effect or the level left
[42] = test system: NCI-H226; experiment: Growth inhibition of human NCI-H226 cells at 100 nM after 96 hrs by MTT assay; design: scale not given: the % may be the effect or the level left
[43] = read-out: LC50 (the source's name)
[44] = read-out: Log10GI50 (converted)
[45] = read-out: Log10LC50 (converted)

## C=C(C)[C@H]1CC=C(C)C2=CO[C@@H](c3ccccc3F)[C@@H]21
[1]
  Activity: 98%
[2]
  Activity: -36%
[3]
  Activity: 98%
[4]
  Activity: 39%
[5]
  Activity: 92.75%
[6]
  Activity: 95%
[7]
  Activity: 47%
[8]; read-out: GI50
  GI50: 12.3 µM
[8]; [43]
  CC50: > 100 µM
[8]; [44]
  GI50: 12.3 µM
[8]; [45]
  CC50: > 100 µM
[8]; read-out: Log10TGI (converted)
  TGI: 38.9 µM
[8]; read-out: TGI
  TGI: 39.3 µM
[9]
  Activity: 96%
[10]; read-out: GI50
  GI50: 2.08 µM
[10]; [43]
  CC50: 35.5 µM
[10]; [44]
  GI50: 2.09 µM
[10]; [45]
  CC50: 35.5 µM
[10]; read-out: Log10TGI (converted)
  TGI: 5.01 µM
[10]; read-out: TGI
  TGI: 4.97 µM
[11]
  Activity: 85.19%
[12]
  Activity: 84%
[13]; read-out: GI50
  GI50: 3.31 µM
[13]; [43]
  CC50: 51.5 µM
[13]; [44]
  GI50: 3.31 µM
[13]; [45]
  CC50: 51.3 µM
[13]; read-out: Log10TGI (converted)
  TGI: 18.2 µM
[13]; read-out: TGI
  TGI: 18.3 µM
[14]
  Activity: 88%
[15]; read-out: GI50
  GI50: 2.34 µM
[15]; [43]
  CC50: 26.5 µM
[15]; [44]
  GI50: 2.34 µM
[15]; [45]
  CC50: 26.3 µM
[15]; read-out: Log10TGI (converted)
  TGI: 7.08 µM
[15]; read-out: TGI
  TGI: 7.07 µM
[16]
  Activity: 94%
[17]
  Activity: 18.49%
[18]
  Activity: 101.12%
[19]
  Activity: 85%
[20]
  Activity: 22.47%
[21]
  Activity: 84%
[22]
  Activity: 90%
[23]
  Activity: 102.28%
[24]
  Activity: 79%
[25]
  Activity: 21%
[26]
  Activity: 108.3%
[27]
  Activity: 94%
[28]
  Activity: 71.81%
[29]
  Activity: 88%
[30]
  Activity: 89%
[31]; read-out: GI50
  GI50: 3.77 µM
[31]; [43]
  CC50: 63.9 µM
[31]; [44]
  GI50: 3.8 µM
[31]; [45]
  CC50: 64.6 µM
[31]; read-out: Log10TGI (converted)
  TGI: 18.6 µM
[31]; read-out: TGI
  TGI: 18.8 µM
[32]
  Activity: 95.4%
[33]
  Activity: 101%
[34]
  Activity: 81%
[35]
  Activity: 91%
[36]
  Activity: 91%
[37]
  Activity: 110.2%
[38]
  Activity: 87%
[39]
  Activity: 91%
[40]
  Activity: 29%
[41]
  Activity: 82%
[42]
  Activity: 75%
